In ChEMBL document CHEMBL4825692, “Benzofuranyl-2-imidazoles as imidazoline I2 receptor ligands for Alzheimer's disease” (Eur J Med Chem, 2021):

Legend:
[1] = target: T1, Adrenergic receptor alpha-2 (Homo sapiens, UniProt P08913+P18825+P18089); assay: Displacement of [3H]-RX821002 from adrenergic alpha 2 receptor in post-mortem human brain frontal cortex membrane measured after 30 mins by liquid scintillation counting spectrometry; assay type: cell membranes
T1 sequence (P08913 whole entry): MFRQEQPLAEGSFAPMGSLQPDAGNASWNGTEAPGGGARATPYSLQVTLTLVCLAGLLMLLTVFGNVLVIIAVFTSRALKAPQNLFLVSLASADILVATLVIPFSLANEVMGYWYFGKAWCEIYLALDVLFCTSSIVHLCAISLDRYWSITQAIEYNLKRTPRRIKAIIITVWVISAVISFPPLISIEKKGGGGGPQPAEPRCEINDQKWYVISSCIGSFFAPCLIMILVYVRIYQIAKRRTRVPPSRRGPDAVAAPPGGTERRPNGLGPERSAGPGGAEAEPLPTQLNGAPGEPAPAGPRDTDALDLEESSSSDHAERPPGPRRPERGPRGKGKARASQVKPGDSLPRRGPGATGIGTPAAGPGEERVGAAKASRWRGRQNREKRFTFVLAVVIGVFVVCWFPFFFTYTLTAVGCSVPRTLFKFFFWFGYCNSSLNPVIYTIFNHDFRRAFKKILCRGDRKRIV
T1 sequence (P18825 whole entry): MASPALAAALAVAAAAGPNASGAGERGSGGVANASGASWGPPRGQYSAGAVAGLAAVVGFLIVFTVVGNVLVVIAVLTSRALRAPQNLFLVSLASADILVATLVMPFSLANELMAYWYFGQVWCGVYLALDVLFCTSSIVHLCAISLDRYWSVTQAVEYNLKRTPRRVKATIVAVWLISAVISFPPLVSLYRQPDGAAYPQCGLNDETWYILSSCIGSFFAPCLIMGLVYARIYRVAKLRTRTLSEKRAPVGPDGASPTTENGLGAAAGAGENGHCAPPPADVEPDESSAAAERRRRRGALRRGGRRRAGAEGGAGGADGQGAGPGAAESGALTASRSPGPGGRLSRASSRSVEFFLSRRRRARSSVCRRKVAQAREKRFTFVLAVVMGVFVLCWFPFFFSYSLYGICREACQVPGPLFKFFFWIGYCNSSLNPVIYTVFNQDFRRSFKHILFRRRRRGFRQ
T1 sequence (P18089 whole entry): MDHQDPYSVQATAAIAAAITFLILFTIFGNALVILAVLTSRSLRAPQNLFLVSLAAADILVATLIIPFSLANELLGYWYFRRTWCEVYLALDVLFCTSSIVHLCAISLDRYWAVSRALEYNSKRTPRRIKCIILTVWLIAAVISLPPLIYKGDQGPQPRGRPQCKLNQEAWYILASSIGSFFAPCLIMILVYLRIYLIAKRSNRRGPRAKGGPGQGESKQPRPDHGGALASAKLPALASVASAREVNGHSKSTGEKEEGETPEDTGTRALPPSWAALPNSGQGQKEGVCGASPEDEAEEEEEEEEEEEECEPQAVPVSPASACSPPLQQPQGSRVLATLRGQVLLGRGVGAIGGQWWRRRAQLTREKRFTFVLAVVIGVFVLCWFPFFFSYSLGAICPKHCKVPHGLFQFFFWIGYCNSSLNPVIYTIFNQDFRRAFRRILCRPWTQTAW

[2] = organism: Homo sapiens; assay: Selectivity index, ratio of pKi for displacement of [3H]2-BFI from imidazoline I2 receptor in post-mortem human brain frontal cortex membrane to pKi for displacement of [3H]-RX821002 from adrenergic alpha 2 receptor in post-mortem human brain frontal cortex membrane; assay type: cell membranes
[3] = Permeability of compound by PAMPA-BBB assay; assay type: ADME
[4] = tested on: LN-229; assay: Cytotoxicity against human LN-229 cells at 100 uM by real time IncuCyte proliferation assay; assay type: cell-based; conditions: ln-229, 100 µM
Outline: (§1)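 Adherent lines (LN-229, Capan-1, HCT-116, NCI-H460) seeded at 500–1500 cells/well and treated after overnight attachment. Suspension lines (HL-60, K-562, Z-138, DND-41) seeded at 2500–5500 cells/well directly with compound. Highest concentration 100 μM; proliferation tracked by real-time IncuCyte imaging over 72 h at 37 °C.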

[5] = tested on: CAPAN-1; assay: Cytotoxicity against human CAPAN-1 cells at 100 uM by real time IncuCyte proliferation assay; assay type: cell-based; conditions: capan-1, 100 µM; outline: as §1
[6] = tested on: HCT-116; assay: Cytotoxicity against human HCT-116 cells at 100 uM by real time IncuCyte proliferation assay; assay type: cell-based; conditions: hct-116, 100 µM; outline: as §1
[7] = tested on: NCI-H460; assay: Cytotoxicity against human NCI-H460 cells at 100 uM by real time IncuCyte proliferation assay; assay type: cell-based; conditions: nci-h460, 100 µM; outline: as §1
[8] = Cytotoxicity against human DND41 cells at 100 uM by real time IncuCyte proliferation assay; assay type: cell-based; conditions: dnd41, 100 µM; outline: as §1
[9] = tested on: HL-60; assay: Cytotoxicity against human HL-60 cells at 100 uM by real time IncuCyte proliferation assay; assay type: cell-based; conditions: hl-60, 100 µM; outline: as §1
[10] = tested on: K562; assay: Cytotoxicity against human K562 cells at 100 uM by real time IncuCyte proliferation assay; assay type: cell-based; conditions: k562, 100 µM; outline: as §1
[11] = tested on: Z-138; assay: Cytotoxicity against human Z138 cells at 100 uM by real time IncuCyte proliferation assay; assay type: cell-based; conditions: z-138, 100 µM; outline: as §1
[12] = Displacement of [3H]2-BFI from imidazoline I2 receptor in post-mortem human brain frontal cortex membrane one site model measured after 45 mins by liquid scintillation counting spectrometry
[13] = Displacement of [3H]2-BFI from imidazoline I2 receptor low affinity site in post-mortem human brain frontal cortex membrane two site model measured after 45 mins by liquid scintillation counting spectrometry
[14] = Displacement of [3H]2-BFI from imidazoline I2 receptor high affinity site in post-mortem human brain frontal cortex membrane two site model measured after 45 mins by liquid scintillation counting spectrometry
[15] = organism: Homo sapiens; assay: Displacement of [3H]2-BFI from imidazoline I2 receptor in post-mortem human brain frontal cortex membrane assessed as occupancy at high affinity site measured after 45 mins by liquid scintillation counting spectrometry
[16] = Displacement of [3H]clonidine from imidazoline I1 receptor low affinity site in human hypothalamic membranes measured after 30 mins by liquid scintillation counting spectrometry; assay type: cell membranes, Hypothalamus, Membrane
[17] = Displacement of [3H]clonidine from imidazoline I1 receptor high affinity site in human hypothalamic membranes measured after 30 mins by liquid scintillation counting spectrometry; assay type: cell membranes, Hypothalamus, Membrane

Structure (SMILES)	pKi [1]	Selectivity Index [2]	Papp [3] [×10⁻⁶ cm/s]	Activity [4]	Activity [5]	Activity [6]	Activity [7]	Activity [8]	Activity [9]	Activity [10]	Activity [11]	pKi [12]	pKi [13]	pKi [14]	Activity [15] [%]	Ki [16] [µM]	Ki [17] [µM]
Brc1ccc2oc(-c3ncc[nH]3)cc2c1.Cl	4.92	23	20.3	Non-Toxic	Non-Toxic	Non-Toxic	Non-Toxic	Non-Toxic	Non-Toxic	Non-Toxic	Non-Toxic	6.28	5.85	8.63	20		
COc1nc(C)nc(Cl)c1NC1=NCCN1 [MOXONIDINE]																12	0.0002
Cl.Cn1ccnc1-c1cc2ccccc2o1	3.75	170	17.4	Non-Toxic	Non-Toxic	Non-Toxic	Non-Toxic	Non-Toxic	Non-Toxic	Non-Toxic	Non-Toxic	5.98	5.35	6.99	38		
c1ccc2c(c1)OCC(C1=NCCN1)O2 (centres undefined) [IDAZOXAN]			3.3	Non-Toxic	Non-Toxic	Non-Toxic	Non-Toxic	Non-Toxic	Non-Toxic	Non-Toxic	Non-Toxic	7.41	5.76	7.87	40		
COc1ccc2cc(-c3ncc[nH]3)oc2c1.Cl	3.01	741	7.6	Non-Toxic	Non-Toxic	Non-Toxic	Non-Toxic	Non-Toxic	Non-Toxic	Non-Toxic	Non-Toxic	5.88	4.58	6.77	46		
CCn1ccnc1-c1cc2ccccc2o1.Cl	3.77	19	19.2	Non-Toxic	Non-Toxic	Non-Toxic	Non-Toxic	Non-Toxic	Non-Toxic	Non-Toxic	Non-Toxic	5.05	4.72	7.09	22		
COc1ccc2oc(-c3ncc[nH]3)cc2c1.Cl	3.94	295	8.3	Non-Toxic	Non-Toxic	Non-Toxic	Non-Toxic	Non-Toxic	Non-Toxic	Non-Toxic	Non-Toxic	6.41					
c1ccc2oc(C3=NCCN3)cc2c1	4.58	5370	6.1	Non-Toxic	Non-Toxic	Non-Toxic	Non-Toxic	Non-Toxic	Non-Toxic	Non-Toxic	Non-Toxic	8.31	7.15	9.08	58		
CCn1ccnc1-c1cc2cc(OC)ccc2o1.Cl	4.21	6	12.4	Non-Toxic	Non-Toxic	Non-Toxic	Non-Toxic	Non-Toxic	Non-Toxic	Non-Toxic	Non-Toxic	4.96	4.16	6.95	35		
Cl.Oc1ccc2oc(-c3ncc[nH]3)cc2c1	3.84	11	0.32	Non-Toxic	Non-Toxic	Non-Toxic	Non-Toxic	Non-Toxic	Non-Toxic	Non-Toxic	Non-Toxic	4.87	4.6	9.57	29		
Cl.Oc1ccc2cc(-c3ncc[nH]3)oc2c1	3.76	52	0.1	Non-Toxic	Non-Toxic	Non-Toxic	Non-Toxic	Non-Toxic	Non-Toxic	Non-Toxic	Non-Toxic	5.48					
CCn1ccnc1-c1cc2ccc(OC)cc2o1.Cl	3.17	123	14.8	Non-Toxic	Non-Toxic	Non-Toxic	Non-Toxic	Non-Toxic	Non-Toxic	Non-Toxic	Non-Toxic	5.26	5.11	9.13	12		
